From ChEMBL document CHEMBL1817556, “Substituted lactam and cyclic azahemiacetals modulate Pseudomonas aeruginosa quorum sensing” (Bioorg Med Chem, 2011)
Each block holds one compound with its values, some of them ahead of it. The source made the active and inactive calls. The calls are words filed in the database; no cut-off is given here.

What was measured:
[1] = target: 3-(3-hydroxydecanoyloxy)decanoate synthase (Pseudomonas aeruginosa (strain ATCC 15692 / PAO1 / 1C / PRS 101 / LMG12228)) (UniProt Q51559); test: Modulation of Pseudomonas aeruginosa lacZ-fused rhlA expressed in Escherichia coli DH5alpha co-expressing Ptac-rhlR assessed as C4-AHL-induced effect at 0.33 mM after 4 hrs by beta-galactosidase assay relative to control
Procedure, shortened: (§1)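 rhl reporter: E. coli DH5α carrying pECP61.5 (Ptac-rhlR, PrhlA-lacZ) was grown overnight in LB with ampicillin (100 μg/ml) only, then diluted to OD600 0.150. It was induced with 1 mM IPTG, and 2 μM C4-HSL plus compound or DMSO were added at OD600 1.0. Cultures were shaken 4 h at 37 °C. β-Galactosidase activity was read in Miller units as % of the solvent sample. Triplicates per biological replicate, at least two repeats; paired two-tailed t-test.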

[2] = target: T1, Acyl-homoserine-lactone synthase (Pseudomonas aeruginosa (strain ATCC 15692 / PAO1 / 1C / PRS 101 / LMG12228)) (UniProt P33883); test: Modulation of Pseudomonas aeruginosa lacZ-fused lasI expressed in Escherichia coli DH5alpha co-expressing pBAD-lasR assessed as 3-oxo-C12-AHL-induced effect at 0.33 mM after 3 hrs by beta-galactosidase assay relative to control
T1 sequence (whole entry): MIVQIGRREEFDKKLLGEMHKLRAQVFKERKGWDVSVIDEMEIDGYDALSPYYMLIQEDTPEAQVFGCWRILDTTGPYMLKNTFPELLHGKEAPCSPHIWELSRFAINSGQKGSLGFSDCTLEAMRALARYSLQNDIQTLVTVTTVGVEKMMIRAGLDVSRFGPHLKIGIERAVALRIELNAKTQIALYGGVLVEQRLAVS
Procedure, shortened: (§2)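 E. coli DH5α carrying pSC11 (PlasI-lacZ translational fusion) and pJN105L (PBAD-lasR) was grown overnight in LB with ampicillin (100 μg/ml) and gentamicin (15 μg/ml), then diluted to OD600 0.150. Arabinose (0.2% w/v), 3-oxo-C12-AHL (2 μM) and test compound or DMSO were added. Cultures were shaken 3 h at 37 °C. β-Galactosidase activity was read in Miller units and expressed as % of the solvent sample. Triplicates per biological replicate, repeated at least twice; paired two-tailed t-test.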

[3] = target: 3-(3-hydroxydecanoyloxy)decanoate synthase (Pseudomonas aeruginosa (strain ATCC 15692 / PAO1 / 1C / PRS 101 / LMG12228)) (UniProt Q51559); test: Modulation of Pseudomonas aeruginosa lacZ-fused rhlA expressed in Escherichia coli DH5alpha co-expressing Ptac-rhlR assessed as C4-AHL-induced effect at 0.50 mM after 4 hrs by beta-galactosidase assay relative to control; procedure, shortened: as §1
[4] = target: T1, Acyl-homoserine-lactone synthase (Pseudomonas aeruginosa (strain ATCC 15692 / PAO1 / 1C / PRS 101 / LMG12228)); test: Modulation of Pseudomonas aeruginosa lacZ-fused lasI expressed in Escherichia coli DH5alpha co-expressing pBAD-lasR assessed as 3-oxo-C12-AHL-induced effect at 0.67 mM after 3 hrs by beta-galactosidase assay relative to control; procedure, shortened: as §2
[5] = target: 3-(3-hydroxydecanoyloxy)decanoate synthase (Pseudomonas aeruginosa (strain ATCC 15692 / PAO1 / 1C / PRS 101 / LMG12228)) (UniProt Q51559); test: Modulation of Pseudomonas aeruginosa lacZ-fused rhlA expressed in Escherichia coli DH5alpha co-expressing Ptac-rhlR assessed as C4-AHL-induced effect at 0.17 mM after 4 hrs by beta-galactosidase assay relative to control; procedure, shortened: as §1
[6] = target: 3-(3-hydroxydecanoyloxy)decanoate synthase (Pseudomonas aeruginosa (strain ATCC 15692 / PAO1 / 1C / PRS 101 / LMG12228)) (UniProt Q51559); test: Modulation of Pseudomonas aeruginosa lacZ-fused rhlA expressed in Escherichia coli DH5alpha co-expressing Ptac-rhlR assessed as C4-AHL-induced effect at 0.67 mM after 4 hrs by beta-galactosidase assay relative to control
Procedure, shortened: (§3)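 E. coli DH5α carrying pECP61.5 (Ptac-rhlR, PrhlA-lacZ), grown overnight in LB with ampicillin 100 μg/ml and diluted to OD600 0.150. At OD600 1.0, 1 mM IPTG, 2 μM C4-HSL and compound or DMSO were added. Cultures were shaken 4 h at 37 °C, then β-galactosidase was read in Miller units. Activity is % of solvent sample, from triplicates per biological replicate, with at least two repeats.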

[7] = target: T1, Acyl-homoserine-lactone synthase (Pseudomonas aeruginosa (strain ATCC 15692 / PAO1 / 1C / PRS 101 / LMG12228)); test: Modulation of Pseudomonas aeruginosa lacZ-fused lasI expressed in Escherichia coli DH5alpha co-expressing pBAD-lasR assessed as 3-oxo-C12-AHL-induced effect at 0.50 mM after 3 hrs by beta-galactosidase assay relative to control; procedure, shortened: as §2
[8] = target: T1, Acyl-homoserine-lactone synthase (Pseudomonas aeruginosa (strain ATCC 15692 / PAO1 / 1C / PRS 101 / LMG12228)); test: Modulation of Pseudomonas aeruginosa lacZ-fused lasI expressed in Escherichia coli DH5alpha co-expressing pBAD-lasR assessed as 3-oxo-C12-AHL-induced effect at 0.17 mM after 3 hrs by beta-galactosidase assay relative to control; procedure, shortened: as §2
[9] = target: T1, Acyl-homoserine-lactone synthase (Pseudomonas aeruginosa (strain ATCC 15692 / PAO1 / 1C / PRS 101 / LMG12228)); test: Modulation of Pseudomonas aeruginosa lacZ-fused lasI expressed in Escherichia coli DH5alpha co-expressing pBAD-lasR assessed as 3-oxo-C12-AHL-induced effect at 0.19 mM after 3 hrs by beta-galactosidase assay relative to control; procedure, shortened: as §2
[10] = target: 3-(3-hydroxydecanoyloxy)decanoate synthase (Pseudomonas aeruginosa (strain ATCC 15692 / PAO1 / 1C / PRS 101 / LMG12228)) (UniProt Q51559); test: Modulation of Pseudomonas aeruginosa lacZ-fused rhlA expressed in Escherichia coli DH5alpha co-expressing Ptac-rhlR assessed as C4-AHL-induced effect at 0.39 mM after 4 hrs by beta-galactosidase assay relative to control; procedure, shortened: as §1
[11] = target: T1, Acyl-homoserine-lactone synthase (Pseudomonas aeruginosa (strain ATCC 15692 / PAO1 / 1C / PRS 101 / LMG12228)); test: Modulation of Pseudomonas aeruginosa lacZ-fused lasI expressed in Escherichia coli DH5alpha co-expressing pBAD-lasR assessed as 3-oxo-C12-AHL-induced effect at 0.77 mM after 3 hrs by beta-galactosidase assay relative to control; procedure, shortened: as §2
[12] = target: 3-(3-hydroxydecanoyloxy)decanoate synthase (Pseudomonas aeruginosa (strain ATCC 15692 / PAO1 / 1C / PRS 101 / LMG12228)) (UniProt Q51559); test: Modulation of Pseudomonas aeruginosa lacZ-fused rhlA expressed in Escherichia coli DH5alpha co-expressing Ptac-rhlR assessed as C4-AHL-induced effect at 0.19 mM after 4 hrs by beta-galactosidase assay relative to control; procedure, shortened: as §1
[13] = target: 3-(3-hydroxydecanoyloxy)decanoate synthase (Pseudomonas aeruginosa (strain ATCC 15692 / PAO1 / 1C / PRS 101 / LMG12228)) (UniProt Q51559); test: Modulation of Pseudomonas aeruginosa lacZ-fused rhlA expressed in Escherichia coli DH5alpha co-expressing Ptac-rhlR assessed as C4-AHL-induced effect at 0.77 mM after 4 hrs by beta-galactosidase assay relative to control; procedure, shortened: as §3
[14] = target: 3-(3-hydroxydecanoyloxy)decanoate synthase (Pseudomonas aeruginosa (strain ATCC 15692 / PAO1 / 1C / PRS 101 / LMG12228)) (UniProt Q51559); test: Modulation of Pseudomonas aeruginosa lacZ-fused rhlA expressed in Escherichia coli DH5alpha co-expressing Ptac-rhlR assessed as C4-AHL-induced effect at 0.58 mM after 4 hrs by beta-galactosidase assay relative to control; procedure, shortened: as §3
[15] = target: T1, Acyl-homoserine-lactone synthase (Pseudomonas aeruginosa (strain ATCC 15692 / PAO1 / 1C / PRS 101 / LMG12228)); test: Modulation of Pseudomonas aeruginosa lacZ-fused lasI expressed in Escherichia coli DH5alpha co-expressing pBAD-lasR assessed as 3-oxo-C12-AHL-induced effect at 0.39 mM after 3 hrs by beta-galactosidase assay relative to control; procedure, shortened: as §2
[16] = target: T1, Acyl-homoserine-lactone synthase (Pseudomonas aeruginosa (strain ATCC 15692 / PAO1 / 1C / PRS 101 / LMG12228)); test: Modulation of Pseudomonas aeruginosa lacZ-fused lasI expressed in Escherichia coli DH5alpha co-expressing pBAD-lasR assessed as 3-oxo-C12-AHL-induced effect at 0.58 mM after 3 hrs by beta-galactosidase assay relative to control; procedure, shortened: as §2
[17] = target: T1, Acyl-homoserine-lactone synthase (Pseudomonas aeruginosa (strain ATCC 15692 / PAO1 / 1C / PRS 101 / LMG12228)); test: Modulation of Pseudomonas aeruginosa lacZ-fused lasI expressed in Escherichia coli DH5alpha co-expressing pBAD-lasR assessed as 3-oxo-C12-AHL-induced effect at 0.78 mM after 3 hrs by beta-galactosidase assay relative to control; procedure, shortened: as §2
[18] = target: 3-(3-hydroxydecanoyloxy)decanoate synthase (Pseudomonas aeruginosa (strain ATCC 15692 / PAO1 / 1C / PRS 101 / LMG12228)) (UniProt Q51559); test: Modulation of Pseudomonas aeruginosa lacZ-fused rhlA expressed in Escherichia coli DH5alpha co-expressing Ptac-rhlR assessed as C4-AHL-induced effect at 0.78 mM after 4 hrs by beta-galactosidase assay relative to control; procedure, shortened: as §3
[19] = target: T1, Acyl-homoserine-lactone synthase (Pseudomonas aeruginosa (strain ATCC 15692 / PAO1 / 1C / PRS 101 / LMG12228)); test: Modulation of Pseudomonas aeruginosa lacZ-fused lasI expressed in Escherichia coli DH5alpha co-expressing pBAD-lasR assessed as 3-oxo-C12-AHL-induced effect at 0.29 mM after 3 hrs by beta-galactosidase assay relative to control; procedure, shortened: as §2
[20] = target: 3-(3-hydroxydecanoyloxy)decanoate synthase (Pseudomonas aeruginosa (strain ATCC 15692 / PAO1 / 1C / PRS 101 / LMG12228)) (UniProt Q51559); test: Modulation of Pseudomonas aeruginosa lacZ-fused rhlA expressed in Escherichia coli DH5alpha co-expressing Ptac-rhlR assessed as C4-AHL-induced effect at 0.29 mM after 4 hrs by beta-galactosidase assay relative to control; procedure, shortened: as §1
[21] = target: 3-(3-hydroxydecanoyloxy)decanoate synthase (Pseudomonas aeruginosa (strain ATCC 15692 / PAO1 / 1C / PRS 101 / LMG12228)) (UniProt Q51559); test: Modulation of Pseudomonas aeruginosa lacZ-fused rhlA expressed in Escherichia coli DH5alpha co-expressing Ptac-rhlR assessed as C4-AHL-induced effect at 0.86 mM after 4 hrs by beta-galactosidase assay relative to control; procedure, shortened: as §3
[22] = target: T1, Acyl-homoserine-lactone synthase (Pseudomonas aeruginosa (strain ATCC 15692 / PAO1 / 1C / PRS 101 / LMG12228)); test: Modulation of Pseudomonas aeruginosa lacZ-fused lasI expressed in Escherichia coli DH5alpha co-expressing pBAD-lasR assessed as 3-oxo-C12-AHL-induced effect at 1.14 mM after 3 hrs by beta-galactosidase assay relative to control; procedure, shortened: as §2
[23] = target: 3-(3-hydroxydecanoyloxy)decanoate synthase (Pseudomonas aeruginosa (strain ATCC 15692 / PAO1 / 1C / PRS 101 / LMG12228)) (UniProt Q51559); test: Modulation of Pseudomonas aeruginosa lacZ-fused rhlA expressed in Escherichia coli DH5alpha co-expressing Ptac-rhlR assessed as C4-AHL-induced effect at 0.57 mM after 4 hrs by beta-galactosidase assay relative to control; procedure, shortened: as §1
[24] = target: T1, Acyl-homoserine-lactone synthase (Pseudomonas aeruginosa (strain ATCC 15692 / PAO1 / 1C / PRS 101 / LMG12228)); test: Modulation of Pseudomonas aeruginosa lacZ-fused lasI expressed in Escherichia coli DH5alpha co-expressing pBAD-lasR assessed as 3-oxo-C12-AHL-induced effect at 0.86 mM after 3 hrs by beta-galactosidase assay relative to control; procedure, shortened: as §2
[25] = target: T1, Acyl-homoserine-lactone synthase (Pseudomonas aeruginosa (strain ATCC 15692 / PAO1 / 1C / PRS 101 / LMG12228)); test: Modulation of Pseudomonas aeruginosa lacZ-fused lasI expressed in Escherichia coli DH5alpha co-expressing pBAD-lasR at 0.29 to 0.86 mM after 3 hrs by beta-galactosidase assay relative to control; procedure, shortened: as §2
[26] = target: T1, Acyl-homoserine-lactone synthase (Pseudomonas aeruginosa (strain ATCC 15692 / PAO1 / 1C / PRS 101 / LMG12228)); test: Modulation of Pseudomonas aeruginosa lacZ-fused lasI expressed in Escherichia coli DH5alpha co-expressing pBAD-lasR assessed as 3-oxo-C12-AHL-induced effect at 0.57 mM after 3 hrs by beta-galactosidase assay relative to control; procedure, shortened: as §2
[27] = target: 3-(3-hydroxydecanoyloxy)decanoate synthase (Pseudomonas aeruginosa (strain ATCC 15692 / PAO1 / 1C / PRS 101 / LMG12228)) (UniProt Q51559); test: Modulation of Pseudomonas aeruginosa lacZ-fused rhlA expressed in Escherichia coli DH5alpha co-expressing Ptac-rhlR assessed as C4-AHL-induced effect at 1.14 mM after 4 hrs by beta-galactosidase assay relative to control; procedure, shortened: as §3

Activity [1]: 106%
Activity [2]: 32%
Activity [3]: 109%
Activity [4]: 11%
Activity [5]: 103%
Activity [6]: 106%
Activity [7]: 18%
Activity [8]: 52%
Compound: CCCCCCCCCCCCSC[C@@H]1CCC(=O)N1

Activity [9]: 74%
Activity [10]: 80%
Activity [11]: 47%
Activity [12]: 93%
Activity [13]: 99%
Activity [14]: 100%
Activity [15]: 65%
Activity [16]: 57%
Compound: CCCCCCCCCSC[C@@H]1CCC(O)N1 (mixture of isomers)

Activity [17]: 6%
Activity [9]: 72%
Activity [10]: 115%
Activity [18]: 137%
Activity [12]: 95%
Activity [14]: 108%
Activity [15]: 26%
Activity [16]: 18%
Compound: CCCCCCCCCSC[C@@H]1CCC(=O)N1

Activity [19]: 228%
Activity [20]: 121%
Activity [21]: 41%
Activity [22]: 11%
Activity [23]: 138%
Activity [24]: 31%
Activity [25]: inactive
Activity [26]: 115%
Activity [27]: 9%
Compound: CCCSC[C@@H]1CCC(O)N1 (mixture of isomers)
